Results: ChEMBL document CHEMBL1944580, “Synthesis of novel sulfonamide-1,2,4-triazoles, 1,3,4-thiadiazoles and 1,3,4-oxadiazoles, as potential antibacterial and antifungal agents. Biological evaluation and conformational analysis studies” (2012)
Values after ≈ are worked out from the molar mass of the structure shown.

Assays:
[1] = test system: Talaromyces funiculosus; assay: Antifungal activity against Penicillium funiculosum ATCC 36839 treated for 72 hrs followed by sub-cultivated for 5 days by serial dilution method; format: functional
Outline: (§1)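 MFC obtained after the 72 h, 28 °C malt-broth microdilution (spore inoculum about 1.0 × 10^5 per well, compounds from 1 mg/ml DMSO). 2 µl was serially subcultured into 100 µl broth per well and incubated a further 5 days at 28 °C. MFC is the lowest concentration with no visible growth, taken as 99.5% killing of the original inoculum.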

[2] = test system: Aspergillus fumigatus; assay: Antifungal activity against Aspergillus fumigatus human isolate after 72 hrs by serial dilution method; format: functional
Outline: (§2)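 Modified microdilution MIC. Spores were washed from malt agar cultures with sterile 0.85% saline containing 0.1% Tween 80 and adjusted to about 1.0 × 10^5 per 100 µl well in malt broth. Compounds were dissolved in DMSO (1 mg/ml). Plates incubated 72 h at 28 °C. MIC is the lowest concentration with no visible growth under a binocular microscope. Bifonazole and ketoconazole were the references.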

[3] = test system: Micrococcus flavus; assay: Antibacterial activity against Micrococcus flavus ATCC 10240 after 24 hrs by micro dilution method; format: functional; conditions: ATCC 10240, 24 h
Outline: (§3)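 Microdilution MIC in 96-well plates. Bacterial suspensions adjusted in sterile saline to 1.0 × 10^5 CFU/ml, giving 1.0 × 10^4 cfu per well in LB broth. Compounds tested at up to 1 mg/ml. Plates incubated 24 h. MIC taken as the lowest concentration with no visible growth under a binocular microscope. OD at 655 nm was also read against a blank and the positive control. Streptomycin and ampicillin were the positive controls.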

[4] = test system: Aspergillus flavus; assay: Antifungal activity against Aspergillus flavus ATCC 9643 treated for 72 hrs followed by sub-cultivated for 5 days by serial dilution method; format: functional; outline: as §1
[5] = test system: Talaromyces funiculosus; assay: Antifungal activity against Penicillium funiculosum ATCC 36839 after 72 hrs by serial dilution method; format: functional; conditions: ATCC 36839, 72 h; outline: as §2
[6] = test system: Aspergillus fumigatus; assay: Antifungal activity against Aspergillus fumigatus human isolate treated for 72 hrs followed by sub-cultivated for 5 days by serial dilution method; format: functional; outline: as §1
[7] = test system: Enterobacter cloacae; assay: Antibacterial activity against Enterobacter cloacae human isolate after 24 hrs by micro dilution method; format: functional; outline: as §3
[8] = test system: Trichoderma viride; assay: Antifungal activity against Trichoderma viride IAM 5061 treated for 72 hrs followed by sub-cultivated for 5 days by serial dilution method; format: functional; outline: as §1
[9] = test system: Pseudomonas aeruginosa; assay: Antibacterial activity against Pseudomonas aeruginosa ATCC 27853 treated for 24 hrs followed by sub-cultivated for 72 hrs by micro dilution method; format: functional
Outline: (§4)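 2 µl from each well was serially subcultured into 100 µl fresh broth per well and incubated a further 72 h. MBC is the lowest concentration with no visible growth, taken as 99.5% killing of the original inoculum. Streptomycin and ampicillin were the positive controls.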

[10] = test system: Staphylococcus aureus; assay: Antibacterial activity against Staphylococcus aureus ATCC 6538 after 24 hrs by micro dilution method; format: functional; conditions: ATCC 6538, 24 h; outline: as §3
[11] = test system: Escherichia coli; assay: Antibacterial activity against Escherichia coli ATCC 35210 after 24 hrs by micro dilution method; format: functional; conditions: ATCC 35210, 24 h; outline: as §3
[12] = test system: Listeria monocytogenes; assay: Antibacterial activity against Listeria monocytogenes NCTC 7973 treated for 24 hrs followed by sub-cultivated for 72 hrs by micro dilution method; format: functional; outline: as §4
[13] = test system: Staphylococcus aureus; assay: Antibacterial activity against Staphylococcus aureus ATCC 6538 treated for 24 hrs followed by sub-cultivated for 72 hrs by micro dilution method; format: functional; outline: as §4
[14] = test system: Bacillus cereus; assay: Antibacterial activity against Bacillus cereus clinical isolate treated for 24 hrs followed by sub-cultivated for 72 hrs by micro dilution method; format: functional; outline: as §4
[15] = test system: Enterobacter cloacae; assay: Antibacterial activity against Enterobacter cloacae human isolate treated for 24 hrs followed by sub-cultivated for 72 hrs by micro dilution method; format: functional; outline: as §4
[16] = test system: Aspergillus niger; assay: Antifungal activity against Aspergillus niger ATCC 6275 treated for 72 hrs followed by sub-cultivated for 5 days by serial dilution method; format: functional; outline: as §1
[17] = test system: Salmonella typhimurium; assay: Antibacterial activity against Salmonella Typhimurium ATCC 13311 treated for 24 hrs followed by sub-cultivated for 72 hrs by micro dilution method; format: functional, Salmonella enterica subsp. enterica serovar Typhimurium; conditions: Salmonella enterica; outline: as §4
[18] = test system: Salmonella typhimurium; assay: Antibacterial activity against Salmonella Typhimurium ATCC 13311 after 24 hrs by micro dilution method; format: functional, Salmonella enterica subsp. enterica serovar Typhimurium; conditions: Salmonella enterica, ATCC 13311, 24 h; outline: as §3
[19] = test system: Aspergillus flavus; assay: Antifungal activity against Aspergillus flavus ATCC 9643 after 72 hrs by serial dilution method; format: functional; conditions: ATCC 9643, 72 h; outline: as §2
[20] = test system: Aspergillus niger; assay: Antifungal activity against Aspergillus niger ATCC 6275 after 72 hrs by serial dilution method; format: functional; conditions: ATCC 6275, 72 h; outline: as §2
[21] = test system: Aspergillus versicolor; assay: Antifungal activity against Aspergillus versicolor ATCC 11730 treated for 72 hrs followed by sub-cultivated for 5 days by serial dilution method; format: functional; outline: as §1
[22] = test system: Micrococcus flavus; assay: Antibacterial activity against Micrococcus flavus ATCC 10240 treated for 24 hrs followed by sub-cultivated for 72 hrs by micro dilution method; format: functional; outline: as §4
[23] = test system: Escherichia coli; assay: Antibacterial activity against Escherichia coli ATCC 35210 treated for 24 hrs followed by sub-cultivated for 72 hrs by micro dilution method; format: functional; outline: as §4
[24] = test system: Fulvia fulva; assay: Antifungal activity against Fulvia fulva treated for 72 hrs followed by sub-cultivated for 5 days by serial dilution method; format: functional; outline: as §1
[25] = test system: Penicillium ochrochloron; assay: Antifungal activity against Penicillium ochrochloron ATCC 9112 after 72 hrs by serial dilution method; format: functional; conditions: ATCC 9112, 72 h; outline: as §2
[26] = test system: Penicillium ochrochloron; assay: Antifungal activity against Penicillium ochrochloron ATCC 9112 treated for 72 hrs followed by sub-cultivated for 5 days by serial dilution method; format: functional; outline: as §1
[27] = test system: Aspergillus versicolor; assay: Antifungal activity against Aspergillus versicolor ATCC 11730 after 72 hrs by serial dilution method; format: functional; conditions: ATCC 11730, 72 h; outline: as §2
[28] = test system: Pseudomonas aeruginosa; assay: Antibacterial activity against Pseudomonas aeruginosa ATCC 27853 after 24 hrs by micro dilution method; format: functional; conditions: ATCC 27853, 24 h; outline: as §3
[29] = test system: Listeria monocytogenes; assay: Antibacterial activity against Listeria monocytogenes NCTC 7973 after 24 hrs by micro dilution method; format: functional; conditions: NCTC 7973, 24 h; outline: as §3
[30] = test system: Trichoderma viride; assay: Antifungal activity against Trichoderma viride IAM 5061 after 72 hrs by serial dilution method; format: functional; conditions: IAM 5061, 72 h; outline: as §2
[31] = test system: Fulvia fulva; assay: Antifungal activity against Fulvia fulva after 72 hrs by serial dilution method; format: functional; outline: as §2
[32] = test system: Bacillus cereus; assay: Antibacterial activity against Bacillus cereus clinical isolate after 24 hrs by micro dilution method; format: functional; outline: as §3

MIC [2] [µM] | MIC [3] [µM] | MIC [5] [µM] | MIC [7] [µM] | MIC [10] [µM] | MIC [11] [µM] | MIC [18] [µM] | MIC [19] [µM] | MIC [20] [µM] | SMILES | MFC [1] [µM] | MFC [4] [µM] | MFC [6] [µM] | MFC [8] [µM] | MBC [9] [µM] | MBC [12] [µM] | MBC [13] [µM] | MBC [14] [µM] | MBC [15] [µM] | MFC [16] [µM] | MBC [17] [µM] | other results
130 (≈ 50 µg/mL) | 650 (≈ 250 µg/mL) | 130 (≈ 50 µg/mL) | 650 (≈ 250 µg/mL) | 260 (≈ 100 µg/mL) | 650 (≈ 250 µg/mL) | 650 (≈ 250 µg/mL) | 130 (≈ 50 µg/mL) | 130 (≈ 50 µg/mL) | CCCn1c(Cc2cc(OC)c(OC)cc2S(=O)(=O)N(C)C)n[nH]c1=O | 260 (≈ 100 µg/mL) | 260 (≈ 100 µg/mL) | 260 (≈ 100 µg/mL) | 130 (≈ 50 µg/mL) | 780 (≈ 300 µg/mL) | 780 (≈ 300 µg/mL) | 390 (≈ 150 µg/mL) | 650 (≈ 250 µg/mL) | 780 (≈ 300 µg/mL) | 260 (≈ 100 µg/mL) | 650 (≈ 250 µg/mL) | MFC [21]: 390 µM (≈ 150 µg/mL); MBC [22]: 650 µM (≈ 250 µg/mL); MBC [23]: 650 µM (≈ 250 µg/mL); MFC [24]: 260 µM (≈ 100 µg/mL); MIC [25]: 130 µM (≈ 50 µg/mL); MFC [26]: 390 µM (≈ 150 µg/mL); MIC [27]: 130 µM (≈ 50 µg/mL); MIC [28]: 650 µM (≈ 250 µg/mL); MIC [29]: 650 µM (≈ 250 µg/mL); MIC [30]: 70 µM (≈ 26.9 µg/mL); MIC [31]: 260 µM (≈ 100 µg/mL); MIC [32]: 260 µM (≈ 100 µg/mL)
30 (≈ 11.5 µg/mL) | 390 (≈ 150 µg/mL) | 260 (≈ 100 µg/mL) | 390 (≈ 150 µg/mL) | 390 (≈ 150 µg/mL) | 390 (≈ 150 µg/mL) | 390 (≈ 150 µg/mL) | 260 (≈ 100 µg/mL) | 260 (≈ 100 µg/mL) | COc1cc(Cc2n[nH]c(=O)n2C(C)C)c(S(=O)(=O)N(C)C)cc1OC | 260 (≈ 100 µg/mL) | 390 (≈ 150 µg/mL) | 130 (≈ 50 µg/mL) | 70 (≈ 26.9 µg/mL) | 390 (≈ 150 µg/mL) | 390 (≈ 150 µg/mL) | 390 (≈ 150 µg/mL) | 780 (≈ 300 µg/mL) | 390 (≈ 150 µg/mL) | 390 (≈ 150 µg/mL) | 390 (≈ 150 µg/mL) | MFC [21]: 390 µM (≈ 150 µg/mL); MBC [22]: 390 µM (≈ 150 µg/mL); MBC [23]: 390 µM (≈ 150 µg/mL); MFC [24]: 260 µM (≈ 100 µg/mL); MIC [25]: 130 µM (≈ 50 µg/mL); MFC [26]: 390 µM (≈ 150 µg/mL); MIC [27]: 130 µM (≈ 50 µg/mL); MIC [28]: 390 µM (≈ 150 µg/mL); MIC [29]: 390 µM (≈ 150 µg/mL); MIC [30]: 30 µM (≈ 11.5 µg/mL); MIC [31]: 260 µM (≈ 100 µg/mL); MIC [32]: 260 µM (≈ 100 µg/mL)
